Data set [1] is described as follows: Therapeutic index, ratio of CC50 for dog MDCK cells to IC50 for Influenza A virus A/[…]/3/1975 (H3N2). The format is toxicity. The note with it: read-out: Ratio CC50/IC50.
Data set [2] has as its system Influenza A virus. As to the kind of experiment: Antiviral activity against Influenza A virus (A/Puerto Rico/8/34(H1N1)) infected in human A549 cells assessed as reduction in virus neuraminidase level incubated for 24 hrs by fluorescence based assay. The format is functional, organism-based. The note with it: A/Puerto Rico/8/1934(H1N1), A549, 24 h. An outline of the steps: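 A549 cells, 6,000/well, seeded onto compound (nine four-fold dilutions) in Ham's F12 with 2% FBS, 1% Hepes, gentamycin, 24 h at 37°C, 5% CO2; then infected with A/Puerto Rico/8/34 at MOI 1 for further 24 h.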

The nature of data set [3]: Therapeutic index, ratio of CC50 for human A549 cells to IC50 for Influenza A virus (A/Puerto Rico/8/34(H1N1)). The format is toxicity. To be noted: read-out: Ratio CC50/IC50.
The nature of data set [4]: Therapeutic index, ratio of CC50 for dog MDCK cells to IC50 for Influenza A virus (A/Taiwan/1/1986(H1N1)). The format is toxicity. The note with it: read-out: Ratio CC50/IC50.
Data set [5] has as its system Influenza A virus. As to the kind of experiment: Antiviral activity against Influenza A virus (A/Taiwan/1/1986(H1N1)) infected in MDCK cells assessed as reduction in virus-induced cytopathic effect by measuring ATP level incubated for 24 hrs by ATPlite luminescence assay. The format is functional, organism-based. In general terms: Damage to the host cells serves as the signal in cytopathic effect assays.

Data set [6] concerns Influenza A virus. Put plainly: Antiviral activity against Influenza A virus A/[…]/3/1975 (H3N2) infected in MDCK cells assessed as reduction in virus-induced cytopathic effect by measuring ATP level incubated for 24 hrs by ATPlite luminescence assay. In kind it is functional, organism-based.
Data set [7] can be described thus: Displacement of gamma-[6-aminohexyl]-GTP-biotin from Influenza B virus B/Brisbane/60/2008 C-terminal 6His-tagged PB2 (320 to 484 residues) expressed in Escherichia coli incubated for 1 hr by TR-FRET assay. On the technique in general: In TR-FRET formats the signal depends on donor and acceptor labels being close together.
Data set [8] in a line: Displacement of gamma-[6-aminohexyl]-GTP-biotin from Influenza A virus A/Victoria/3/1975 (H3N2) N-terminal 6His-tagged PB2 (320 to 484 residues) expressed in Escherichia coli incubated for 1 hr by TR-FRET assay.
In data set [9] the target is Glycogen synthase kinase-3 beta (Homo sapiens) (UniProt P49841). As to the kind of experiment: Inhibition of GSK3beta (unknown origin) at 1 uM.
Chain of Glycogen synthase kinase-3 beta (Homo sapiens) (P49841 whole entry, looked up): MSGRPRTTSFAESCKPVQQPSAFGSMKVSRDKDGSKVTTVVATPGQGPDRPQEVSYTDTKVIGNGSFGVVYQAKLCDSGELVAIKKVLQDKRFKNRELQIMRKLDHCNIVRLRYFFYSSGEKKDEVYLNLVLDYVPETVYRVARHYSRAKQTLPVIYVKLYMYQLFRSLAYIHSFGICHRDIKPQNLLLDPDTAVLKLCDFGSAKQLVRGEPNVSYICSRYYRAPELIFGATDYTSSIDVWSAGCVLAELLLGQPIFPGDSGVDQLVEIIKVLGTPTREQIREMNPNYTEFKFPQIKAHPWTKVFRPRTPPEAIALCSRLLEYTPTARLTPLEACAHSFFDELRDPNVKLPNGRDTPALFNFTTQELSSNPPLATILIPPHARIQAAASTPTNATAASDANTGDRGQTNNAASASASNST
For data set [10], the system named is Influenza A virus. Put plainly: In vivo antiviral activity against Influenza A virus (A/Puerto Rico/8/34(H1N1)) infected in BALB/c mouse assessed as survival rate at 30 mg/kg, po administered bid for 10 days after 48 hrs post infection and observed for 21 days relative to control. In kind it is functional, A/Puerto Rico/8/1934(H1N1).
The subject of data set [11] is Influenza A virus. As to the kind of experiment: In vivo antiviral activity against Influenza A virus (A/Puerto Rico/8/34(H1N1)) infected in BALB/c mouse assessed as survival rate at 10 mg/kg, po administered bid for 10 days after 48 hrs post infection and observed for 21 days relative to control. The format is functional, A/Puerto Rico/8/1934(H1N1).

Active and inactive are the calls of the source. No cut-off for these calls is given here.

For orientation: IC50 means the point on the concentration scale where inhibition reaches its midpoint. Turning to `N#Cc1cc(F)c2[nH]cc(-c3ncc(F)c(N[C@H]4C5CCC(CC5)[C@@H]4C(=O)O)n3)c2c1`, the selectivity ratio is 59 in data set [1], greater than 612 in data set [3] and 97 in data set [4]. The IC50 in the data set on Influenza A virus [2] came out at 43 nM; in the data set on Influenza A virus [5] it was 11 nM; with Influenza A virus [6], 19 nM; in [7], 13000 nM; in [8], 80 nM.
Regarding `NC(=O)c1nc(F)cnc1O`, the figures for the selectivity ratio in data set [1] and in [4] were greater than 3 and greater than 6, respectively. Moreover, the IC50 was found to be 16800 nM in the data set with Influenza A virus [5] and 35700 nM in the data set with Influenza A virus [6].
Regarding `O=C(O)[C@H]1C2CCC(CC2)[C@@H]1Nc1nc(-c2c[nH]c3c(F)cc(Cl)cc23)ncc1F`, the results for the selectivity ratio in data set [1], in data set [3] and in [4] were 28, greater than 485 and 83, respectively. Also, the IC50 with Influenza A virus [2] was 53 nM; in the data set with Influenza A virus [5], 21 nM; in the data set on Influenza A virus [6], 47 nM; in data set [7], greater than 50000 nM; in [8] it was 170 nM.
For the molecule `O=C(O)[C@H]1C2CCC(CC2)[C@@H]1Nc1nc(-c2c[nH]c3c(F)cc(F)cc23)ncc1F`, in data set [9], the inhibition entry is “inactive”. In addition, the IC50 in the data set on Influenza A virus [2] is 22 nM; in [7] it was greater than 50000 nM; in data set [8], 120 nM. Also, in the data set with Influenza A virus [10], the Activity is on record as 75%.
For `CCOC(=O)C1=C[C@@H](OC(CC)CC)[C@H](NC(C)=O)[C@@H](N)C1` [OSELTAMIVIR], the IC50 in the data set on Influenza A virus [2] was found to be 31 nM. The selectivity ratio in data set [3] is greater than 4130. The Activity in the data set with Influenza A virus [11] is 38%.
Consider `Cc1cc(F)c2[nH]cc(-c3ncc(F)c(N[C@H]4C5CCC(CC5)[C@@H]4C(=O)O)n3)c2c1`, for which the selectivity ratio in data set [1] was 25; in [3], 1490; in data set [4], 75. Further, the IC50 in the data set on Influenza A virus [2] is 22 nM; in the data set with Influenza A virus [5], 4 nM; in the data set with Influenza A virus [6], 11 nM; in [7], 26000 nM; in data set [8], 120 nM.

Values taken from ChEMBL document CHEMBL4414632, “Design, Synthesis, and Biological Evaluation of Novel Indoles Targeting the Influenza PB2 Cap Binding Region” (J Med Chem, 2019).
